Source: PubChem BioAssay
Most compounds without a hit are left out; they make up all but 2% or so of the library.
T cell HTS: modulates CD8 T cell binding to vesicles; 2C CD8+ T cell-vesicle binding, flow cytometry; stronger effect = lower value; response (vesicle binding), % at 7 µM; 0.068% of 330,000 active; AID 2052;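 active = response, share of CD8 T cells binding vesicles, and their 90th percentile fluorescence all below set limits, cut at about 80% in these data, passing the limit was not always enough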;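 also: values below 100% mean blocked vesicle binding to the CD8+ T cells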
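Assay system: 2C TCR transgenic mouse naive CD8+ T cells, MACS-purified | Read-out: CD8+ gate FL2 mean fluorescence as % of same-row positive control | Signal: High-throughput flow cytometry with anti-B7-1 and anti-CD8 staining | Timing: Binding step 1.5 h, 37 °C, antibody labelling 20 min, ice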
FXN GAA850 act: activators of GAA850 frataxin (FXN) promoter | HEK293 lucGAA850 FXN promoter luciferase reporter, 24 h; percent of 10 µM SAHA response | activation, % at 6 µM | 0.56% of 360,000 active;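 active = activation above the average of all compounds screened plus 3 SD, cutoff fixed separately per campaign, cut at about 7.5% in these data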
Myeloid diff 2: promotes myeloid progenitor differentiation | ER-HoxA9 myeloid progenitors, lysozyme-GFP differentiation, flow cytometry | AID 624256 | calls only at 10 µM | 1% of 360,000 active;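 active = normalized GFP-positive differentiation at or above the plate's own cutoff, the solvent-only control mean plus 3 SD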;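 also: cells exposed to compound for four days before flow analysis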
NR2E3 ag-1: agonists of human nuclear receptor NR2E3. Q9Y5X4. GST-NR2E3/biotin-RetCOR TR-FRET, 1536-well. inhibition of corepressor binding, % at 4.78 µM. 0.12% of 320,000 active. AID 2300;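 active = percent inhibition above the cutoff of mean plus 3 SD of all tested compounds, set per screening campaign, cut at about 20% in these data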
Target sequence (Q9Y5X4 whole entry, looked up): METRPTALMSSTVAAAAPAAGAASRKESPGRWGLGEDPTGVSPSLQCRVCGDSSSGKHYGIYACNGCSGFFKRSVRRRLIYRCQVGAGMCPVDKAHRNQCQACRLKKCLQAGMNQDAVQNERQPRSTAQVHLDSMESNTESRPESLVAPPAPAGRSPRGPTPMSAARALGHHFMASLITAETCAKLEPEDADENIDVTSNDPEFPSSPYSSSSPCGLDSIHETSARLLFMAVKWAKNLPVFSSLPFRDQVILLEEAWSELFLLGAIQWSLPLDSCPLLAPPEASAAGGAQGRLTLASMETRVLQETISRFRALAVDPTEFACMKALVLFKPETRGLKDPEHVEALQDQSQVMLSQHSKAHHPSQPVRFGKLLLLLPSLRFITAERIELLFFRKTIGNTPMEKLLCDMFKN
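Material: NR2E3–RetCOR corepressor complex | Quantity: 1.35 nM GST-tagged NR2E3 final | Schedule: 5 h at 4 °C | Replication: Singlicate compound wells | Reagent: RetCOR corepressor, biotinylated, 7 nM | Controls: Biotin wells as high control, 0.6% DMSO wells as low control | Signal: TR-FRET, Eu(K)-anti-GST donor, streptavidin-D2 acceptor, ex 340, em 617/671 nm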
NR2E3 ag-2: activates human NR2E3 receptor; Q9Y5X4; CHO-S Gal4-NCOR/VP16-NR2E3 two-hybrid, luciferase; inhibition of corepressor binding, % at 3.98 µM; 0.35% of 360,000 active;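 active = inhibition above the mean of all tested compounds plus 3 SD, cut at about 70% in these data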;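 also: higher means lower luciferase signal from less NR2E3 corepressor binding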
Large screens that a line does not name were inactive.

COc1cc(NC(=O)[C@@H](NC(=O)N2CCn3c2nc2ccccc23)C(C)C)cc(OC)c1	Myeloid diff 2 active
Nc1nnc(SCCOc2ccc(Br)cc2)s1	T cell HTS 0.0
N#CC(C#N)=C(Nc1ccc(F)cc1)SCc1cccc(Br)c1	NR2E3 ag-2 94.5
O=[N+]([O-])c1nn(-c2ccc3c(c2)OCCO3)n(O)c1=Nc1ccc(Cl)cc1	NR2E3 ag-2 86
CCOC(=O)/C=C1\SC(C)C(=O)N1CC(=O)N(CCC#N)c1ccccc1 (stereo not given)	none
O=C(Nc1ccc([N+](=O)[O-])cc1)N1CCc2ccccc2C1	none (no result: T cell HTS)
Cc1ccc(NC(=O)CN2CCC(Cc3ccccc3)CC2)cc1S(=O)(=O)N(C)C	Myeloid diff 2 active
O=C(O)C(Cc1ccccc1)N1C(=O)/C(=C/C=C/c2ccco2)SC1=S (stereo not given)	none (no result: T cell HTS, NR2E3 ag-1)
COc1cccc(C(C)(O)c2nc(-c3cccc4cccnc34)cs2)c1 (stereo not given)	none (no result: T cell HTS, NR2E3 ag-1)
COc1ccc(S(=O)(=O)Nc2ccc3c(c2)n(C)c(=O)n3C)cc1C	none
COCCNC(=O)c1ccccc1NC(=O)c1ccc(OC)c(OC)c1	Myeloid diff 2 active
CC(C)=CCC12Oc3cc(O)ccc3C1(O)Oc1cc(O)c([C@H]3C=C(C)CC(c4ccc(O)cc4O)[C@H]3C(=O)c3ccc(O)cc3O)c(O)c1C2=O (stereo not given in full)	none (no result: FXN GAA850 act, Myeloid diff 2, NR2E3 ag-2)
C[C@@H]1CN([C@H](C)CO)C(=O)CCCn2nncc2CO[C@@H]1CN(C)C(=O)Nc1cccc2ccccc12	none (no result: T cell HTS, NR2E3 ag-1)
CC1(C(=O)Nc2cccc(OC(F)(F)F)c2)Cc2c(-c3ccc(C(N)=O)cc3)ccnc2O1 (stereo not given)	none (no result: T cell HTS, NR2E3 ag-1)
CC(C)CN(Cc1cc(=O)oc2cc3c(cc12)CCCC3)CC(C)C	T cell HTS 76.5
Cc1ccc(NC(=O)C(Cc2ccccc2)N2C(=O)C3C4CCC(C4)C3C2=O)cc1Cl (stereo not given)	none
COc1cc(/C=C/C(=O)c2ccc3c(c2)OCCO3)cc(Br)c1OCC(=O)N(C)C	Myeloid diff 2 active
C/C(=N\NC(=O)c1ccc(Br)o1)c1cc2c(cc1NC(=O)CCC(=O)O)OCO2	T cell HTS 0.0 (no result: NR2E3 ag-1)
COC(=O)c1cccc(NC(=S)NCCC2=CCCCC2)c1	NR2E3 ag-2 91.0
OC[C@@H]1CN(Cc2ccc(Cl)cc2)C[C@H](n2cnc3c(NC4CC4)ncnc32)O1	none (no result: T cell HTS, NR2E3 ag-1)
COc1cc(/C=C2/SC(=S)N(Cc3ccccc3)C2=O)ccc1O	Myeloid diff 2 active
O=C(Nc1cnc2ccccc2c1)N1CCCCC1	none
COc1ccc(-c2csc3ncnc(Sc4nnnn4C)c23)cc1	Myeloid diff 2 active (no result: NR2E3 ag-1)
CCCC/C=C/C(NC(=O)CCc1ccccc1)c1ccccc1 (stereo not given)	Myeloid diff 2 active
O=C1[C@H]2[C@@H](c3ccc(F)cc3)N3C(=O)N(c4ccccc4)C(=O)[C@@]3(Cc3ccc(Cl)cc3)[C@H]2C(=O)N1C1CCCCC1	FXN GAA850 act 11
Oc1cccc(/C=N/Nc2cc(N3CCOCC3)nc(N3CCOCC3)n2)c1	none
CC(=O)c1sc2nc(-c3cccs3)ccc2c1N	none
O=S1(=O)Nc2c(ccc3cccnc23)-c2ccccc21	NR2E3 ag-2 102
CC(C)C[C@H](NC(=O)N1CCn2c1nc1ccccc12)C(=O)NCc1ccco1	Myeloid diff 2 active
COc1ncc(-c2ccc(N3C(c4ccsc4)=Cc4ccc(F)cc4C3CC(C)=O)cc2)cn1 (stereo not given)	none (no result: T cell HTS, FXN GAA850 act, NR2E3 ag-1)
COc1ccc(S(=O)(=O)Cc2ccccc2)cc1N	Myeloid diff 2 active
Oc1c(CN2CCN(c3ccccn3)CC2)cc(Cl)c2cccnc12	FXN GAA850 act 10, Myeloid diff 2 inconclusive, NR2E3 ag-2 79
O=C(CN1CCN(c2ccc(F)cc2)CC1)c1ccc(O)cc1O	Myeloid diff 2 active
O=C(Nc1ccc([N+](=O)[O-])cc1)Nc1cnccn1	none
N#Cc1c(C(F)(F)F)cc(-c2ccccc2)nc1SCc1nc(N)nc(N2CCOCC2)n1	Myeloid diff 2 active
O=C(CCCSc1nc2ccccc2[nH]1)Nc1nnc(-c2ccccc2)o1	Myeloid diff 2 active
Cc1ccc(S(=O)(=O)NC(=O)C2(C)CCN2C(=O)C2CC2)cc1 (stereo not given)	none (no result: T cell HTS, NR2E3 ag-1)
COC(=O)c1ccccc1-c1c2ccc(=N)cc-2oc2cc(N)ccc12	Myeloid diff 2 active
CCOC(=O)[C@]12CCCC=C1N(Cc1ccccc1)C(=O)[C@H](CC(=O)NCc1ccc(C)o1)C2	none (no result: T cell HTS, FXN GAA850 act, NR2E3 ag-1, NR2E3 ag-2)
COc1ccc(Oc2c(OC)cc(NCc3ccc(CN)cc3)c3ncccc23)cc1	Myeloid diff 2 active (no result: T cell HTS, NR2E3 ag-1)
Cc1ccc(/C=C2\SC(=S)N(Cc3ccccc3)C2=O)o1	none
Cn1ccnc1C(=O)c1cc(SCC(=O)NC2CC2)nc2ccccc12	none
Cc1cc(C)n2nc(SCC(=O)N3CCCC(C)C3)nc2n1 (stereo not given)	none (no result: NR2E3 ag-1)
Cn1nc(-c2ccc(C(=O)Nc3ccc(F)cc3)cc2)c2ccccc2c1=O	none
O=C(O)CCN1C(=O)/C(=C/c2ccc(-c3nc4ccccc4s3)o2)SC1=S	Myeloid diff 2 active
O=C(Cc1cccc(NC(=O)C2CCN(C(=O)CCc3ccccc3)CC2)c1)Nc1cccc(C(=O)N2CCCCC2)c1	none (no result: T cell HTS, NR2E3 ag-1)
Nc1ccc(C2=Nc3cccc4cccc(c34)N2)cc1	none (no result: T cell HTS, NR2E3 ag-1)
CC(=O)N1CCc2cc(S(=O)(=O)NCCCN3CCCCC3)ccc21	none
COc1cc(/C(C)=N/N2CCN(c3ccccc3OC)CC2)ccc1O	none
COc1ccc(Br)cc1CNC(=O)CCCc1cn(C)c2ccccc12	Myeloid diff 2 active
COc1ccc(-c2[nH]ncc2Oc2ccccc2OC)c(O)c1	Myeloid diff 2 active
O=C(NCCCN1CCOCC1)c1cccc(S(=O)(=O)N2CCc3ccccc32)c1	none (no result: T cell HTS, NR2E3 ag-1)
CC(Oc1cccc(Cl)c1)C(=O)Nc1ccc(S(=O)(=O)N(C)C2CCN(C)CC2)cc1 (stereo not given)	Myeloid diff 2 active
Cc1ccc(S(=O)(=O)Nc2ccc3c4c(cccc24)CC3)c(C)c1	Myeloid diff 2 active
O=C1CCN(c2ccccc2)N1	none (no result: T cell HTS, NR2E3 ag-1)
COc1ccc(CN2CCN(C(=O)CCC(=O)Nc3nnc(C4CCCCC4)s3)CC2)cc1F	Myeloid diff 2 active
Cc1cccc(N2CCN(C(=S)c3ccc4c(c3)OCO4)CC2)c1	Myeloid diff 2 inconclusive (no result: T cell HTS, NR2E3 ag-1)
CCOC(=O)C1Nc2ccccc2C2C(O)C(O)CC12 (stereo not given)	Myeloid diff 2 active
COc1ccc(NC(=O)N2CCN(c3nc(-c4cccc(OC)c4)cs3)CC2)cc1	Myeloid diff 2 active
O=C(OCc1ccc(F)cc1)c1ccc2c(c1)-c1ccccc1C2=O	none
Cc1n[nH]c(=S)n1/N=C/c1ccccc1OCc1ccc(Cl)cc1	FXN GAA850 act 8.3
CCC(C)C(=O)OC1CCC=C2C=CC(C)C(CCC3CC(O)CC(=O)O3)C21 (stereo not given)	none (no result: T cell HTS, NR2E3 ag-1)
COc1ccc(C2C(C(C)=O)=C(C)N=c3s/c(=C\c4cc(C)n(C)c4C)c(=O)n32)c(OC)c1 (stereo not given)	Myeloid diff 2 active
CCCS(=O)(=O)NC(=O)C1(C)CCN(C(=O)c2cc(C)nn2C(C)(C)C)C1 (stereo not given)	none (no result: T cell HTS, NR2E3 ag-1)
Cc1cc([N+](=O)[O-])ccc1NC(=O)CN1C2CCC1CC(NC(=O)NC13CC4CC(CC(C4)C1)C3)C2 (stereo not given)	Myeloid diff 2 active
COc1cc(/C=N/NC(=Nc2ccc(C)cc2)c2nc3ccccc3s2)ccc1O	NR2E3 ag-2 90.8
